# Measurements: ChEMBL document CHEMBL4184291, “Discovery of N-arylpyrroles as agonists of GPR120 for the treatment of type II diabetes” (Bioorg Med Chem Lett, 2018)
# Experiments:
# Cytochrome P450 2D6 = Cytochrome P450 2D6 (Homo sapiens, UniProt P10635); assay: Inhibition of CYP2D6 (unknown origin); format: ADME
# Cytochrome P450 1A2 = biological target: T1, Cytochrome P450 1A2 (Homo sapiens, UniProt P05177); assay: Inhibition of CYP1A2 (unknown origin); format: ADME
# T1 sequence (P05177 whole entry): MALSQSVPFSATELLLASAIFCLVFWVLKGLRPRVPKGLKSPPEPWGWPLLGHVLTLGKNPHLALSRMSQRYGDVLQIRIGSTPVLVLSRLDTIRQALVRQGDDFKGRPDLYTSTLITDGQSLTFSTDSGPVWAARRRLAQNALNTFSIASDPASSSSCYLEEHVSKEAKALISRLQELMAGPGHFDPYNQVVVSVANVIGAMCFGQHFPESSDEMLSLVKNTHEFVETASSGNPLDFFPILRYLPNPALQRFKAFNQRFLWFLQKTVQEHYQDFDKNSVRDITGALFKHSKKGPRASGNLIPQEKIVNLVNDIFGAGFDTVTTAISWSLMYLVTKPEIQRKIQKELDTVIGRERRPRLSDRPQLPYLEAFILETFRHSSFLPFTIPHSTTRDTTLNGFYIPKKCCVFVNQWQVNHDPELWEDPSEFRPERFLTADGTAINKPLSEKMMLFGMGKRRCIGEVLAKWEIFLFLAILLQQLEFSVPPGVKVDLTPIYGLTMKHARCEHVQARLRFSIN
# Cytochrome P450 2C19 = Cytochrome P450 2C19 (Homo sapiens, UniProt P33261); assay: Inhibition of CYP2C19 (unknown origin); format: ADME
# Sequence of Cytochrome P450 2C19 (P33261 whole entry): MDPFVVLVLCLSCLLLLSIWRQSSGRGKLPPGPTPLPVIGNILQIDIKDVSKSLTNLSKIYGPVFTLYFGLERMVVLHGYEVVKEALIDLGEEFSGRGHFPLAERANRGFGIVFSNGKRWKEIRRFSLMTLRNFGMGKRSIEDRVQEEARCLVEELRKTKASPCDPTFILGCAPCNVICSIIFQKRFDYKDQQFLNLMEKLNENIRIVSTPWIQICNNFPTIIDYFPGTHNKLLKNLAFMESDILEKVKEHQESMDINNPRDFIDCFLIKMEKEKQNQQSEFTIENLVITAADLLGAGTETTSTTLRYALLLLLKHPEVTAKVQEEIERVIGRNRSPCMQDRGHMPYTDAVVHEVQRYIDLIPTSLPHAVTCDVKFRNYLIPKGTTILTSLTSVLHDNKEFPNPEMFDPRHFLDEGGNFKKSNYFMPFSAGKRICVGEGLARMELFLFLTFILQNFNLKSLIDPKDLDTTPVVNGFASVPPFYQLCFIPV
# [1] = Half life in human liver microsomes; format: ADME, microsome
# [2] = Half life in mouse liver microsomes; format: ADME, microsome
# [3] = Half life in rat liver microsomes; format: ADME, microsome
# [4] = Protein binding in rat plasma; format: ADME, cell-free; conditions: read-out: PPB (converted)
# Mus musculus [5] = assay: Oral bioavailability in mouse at 14.6 mg/kg by LC-MS/MS analysis; format: ADME, organism-based; conditions: in vivo
# [6] = Clearance in rat at 2 mg/kg, iv by LC-MS/MS analysis; format: ADME, organism-based; conditions: in vivo
# [7] = Cmax in rat at 10 mg/kg, po by LC-MS/MS analysis; format: ADME, organism-based; set-up: dose 10 mg/kg, route oral; conditions: in vivo
# [8] = Oral bioavailability in rat at 10 mg/kg by LC-MS/MS analysis; format: ADME, organism-based; conditions: in vivo
# [9] = Clearance in dog at 1 mg/kg, iv by LC-MS/MS analysis; format: ADME, organism-based, Canis lupus familiaris; conditions: in vivo
# [10] = Half life in dog at 5 mg/kg, po by LC-MS/MS analysis; format: ADME, organism-based, Canis lupus familiaris; conditions: in vivo
# [11] = Oral bioavailability in dog at 5 mg/kg by LC-MS/MS analysis; format: ADME, organism-based, Canis lupus familiaris; conditions: in vivo
# [12] = biological target: T2, Free fatty acid receptor 4 (Homo sapiens, UniProt Q5NUL3); assay: Agonist activity at GPR120 in human HT-29 cells assessed as intracellular calcium flux; format: functional, cell-based
# T2 sequence (Q5NUL3 whole entry): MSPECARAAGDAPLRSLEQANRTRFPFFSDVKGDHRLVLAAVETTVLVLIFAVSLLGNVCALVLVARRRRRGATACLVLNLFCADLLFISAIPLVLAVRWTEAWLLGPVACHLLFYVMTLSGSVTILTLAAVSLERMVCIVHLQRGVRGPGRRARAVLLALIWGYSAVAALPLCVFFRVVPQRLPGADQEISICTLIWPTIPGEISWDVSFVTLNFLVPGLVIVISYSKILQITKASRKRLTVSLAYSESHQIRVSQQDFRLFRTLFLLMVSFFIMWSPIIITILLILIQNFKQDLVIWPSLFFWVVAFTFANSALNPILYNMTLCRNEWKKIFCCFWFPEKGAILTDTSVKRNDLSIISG
# Outline: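 Calcium-flux EC50 measured in HT-29 cells, a low-expressing line with endogenous GPR120.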
# [13] = biological target: Free fatty acid receptor 1 (Homo sapiens, UniProt O14842); assay: Agonist activity at human GPR40; format: functional
# Sequence of Free fatty acid receptor 1 (Homo sapiens, UniProt O14842) (O14842 whole entry): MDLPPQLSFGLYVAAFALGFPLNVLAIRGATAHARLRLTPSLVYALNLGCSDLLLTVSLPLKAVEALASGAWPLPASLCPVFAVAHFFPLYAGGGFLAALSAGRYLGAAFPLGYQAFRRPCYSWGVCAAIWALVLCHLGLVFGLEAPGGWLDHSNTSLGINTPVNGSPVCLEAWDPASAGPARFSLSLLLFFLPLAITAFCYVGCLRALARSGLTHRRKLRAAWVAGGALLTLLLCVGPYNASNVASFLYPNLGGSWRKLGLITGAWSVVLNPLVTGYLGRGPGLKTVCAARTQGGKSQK
# Homo sapiens = species on record: Homo sapiens; assay: Selectivity ratio of EC50 for human GPR40 to EC50 for recombinant human GPR120 expressed in HEK293 cells; format: cell-based
# [14] = biological target: Free fatty acid receptor 1 (Mus musculus, UniProt Q76JU9); assay: Agonist activity at mouse GPR40; format: functional
# Sequence of Free fatty acid receptor 1 (Mus musculus, UniProt Q76JU9) (Q76JU9 whole entry): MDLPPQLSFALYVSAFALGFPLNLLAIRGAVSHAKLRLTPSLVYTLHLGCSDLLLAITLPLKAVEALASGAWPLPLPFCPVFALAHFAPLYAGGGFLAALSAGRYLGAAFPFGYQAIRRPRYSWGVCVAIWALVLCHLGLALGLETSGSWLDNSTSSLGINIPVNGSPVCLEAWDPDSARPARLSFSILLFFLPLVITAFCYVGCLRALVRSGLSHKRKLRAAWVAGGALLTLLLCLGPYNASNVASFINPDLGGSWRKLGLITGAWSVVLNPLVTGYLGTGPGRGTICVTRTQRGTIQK
# [15] = biological target: 5-hydroxytryptamine receptor 2B (Homo sapiens) (UniProt P41595); assay: Displacement of [125I](+/-)DOI from recombinant human 5-HT2B at 10 uM after 60 mins by scintillation counting method relative to control
# Sequence of 5-hydroxytryptamine receptor 2B (Homo sapiens) (P41595 whole entry): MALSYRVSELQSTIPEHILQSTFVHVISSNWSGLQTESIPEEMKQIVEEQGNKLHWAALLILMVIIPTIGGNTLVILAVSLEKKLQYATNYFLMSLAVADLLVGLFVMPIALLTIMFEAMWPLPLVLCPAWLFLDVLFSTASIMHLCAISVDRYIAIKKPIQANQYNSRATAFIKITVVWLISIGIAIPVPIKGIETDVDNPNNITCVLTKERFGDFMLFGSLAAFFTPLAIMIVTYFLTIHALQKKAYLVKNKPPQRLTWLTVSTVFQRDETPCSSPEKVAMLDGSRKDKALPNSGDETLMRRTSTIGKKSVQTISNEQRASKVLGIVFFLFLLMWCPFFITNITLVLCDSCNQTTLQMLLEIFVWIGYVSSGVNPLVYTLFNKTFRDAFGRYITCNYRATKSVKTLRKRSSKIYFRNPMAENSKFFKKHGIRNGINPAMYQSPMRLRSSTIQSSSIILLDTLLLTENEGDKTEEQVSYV
# Rattus norvegicus = species on record: Rattus norvegicus; assay: Displacement of [35S]TBPS from rat GABA-gated chloride channel at 10 uM after 120 mins by scintillation counting method
# Cavia porcellus [16] = assay: Cardiotoxicity in guinea pig assessed as effect on PQ interval at 22.4 mg/kg; format: toxicity, organism-based; conditions: in vivo
# Cavia porcellus [17] = assay: Cardiotoxicity in guinea pig assessed as effect on QT interval at 22.4 mg/kg; format: toxicity, organism-based; conditions: in vivo
# Cavia porcellus [18] = assay: Cardiotoxicity in guinea pig assessed as effect on heart rate at 22.4 mg/kg; format: toxicity, organism-based; conditions: in vivo
# Mus musculus [19] = assay: Antidiabetic activity in po dosed diet-induced obese C57Bl/6 mouse model assessed as decrease in plasma glucose AUC administered 30 mins prior to glucose challenge measured up to 90 mins post dose by OGTT; format: functional, organism-based
# Outline: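 Diet-induced obese mice dosed orally at 0.1–3.0 mg/kg 30 min before an oral glucose load (time 0). Glucose followed from 30 min pre-glucose to 90 min post-glucose. Saxagliptin 1 mg/kg was the positive control.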
# Mus musculus [20] = assay: Antiobesity activity in diet-induced obesity C57Bl6/J mouse model assessed as basal glucose level in plasma at 10 mg/kg bid for 15 days measured on day 15 post 6 hrs fasting (reference value: 187 +/- 24 mg/dL); format: functional
# Mus musculus [21] = assay: Antiobesity activity in diet-induced obesity C57Bl6/J mouse model assessed as basal glucose level in plasma at 30 mg/kg qd for 15 days measured on day 15 post 6 hrs fasting (reference value: 187 +/- 24 mg/dL); format: functional
# Mus musculus [22] = assay: Antiobesity activity in diet-induced obesity C57Bl6/J mouse model assessed as final glucose level in plasma at 30 mg/kg qd for 15 days measured on day 15 post 6 hrs fasting (reference value: 184 +/- 30 mg/dL); format: functional
# Mus musculus [23] = assay: Antiobesity activity in diet-induced obesity C57Bl6/J mouse model assessed as change in plasma glucose level at 10 mg/kg qd for 15 days measured on day 15 post 6 hrs fasting; format: functional
# Mus musculus [24] = assay: Antiobesity activity in diet-induced obesity C57Bl6/J mouse model assessed as change in plasma glucose level at 10 mg/kg bid for 15 days measured on day 15 post 6 hrs fasting; format: functional
# Mus musculus [25] = assay: Antiobesity activity in diet-induced obesity C57Bl6/J mouse model assessed as basal insulin level in plasma at 10 mg/kg qd for 15 days measured on day 15 post 6 hrs fasting (reference value: 16959 +/- 4943 pg/ml); format: functional
# Mus musculus [26] = assay: Antiobesity activity in diet-induced obesity C57Bl6/J mouse model assessed as final insulin level in plasma at 10 mg/kg bid for 15 days measured on day 15 post 6 hrs fasting (reference value: 7304 +/- 2967 pg/ml); format: functional
# [27] = Plasma concentration in mouse at 3 mg/kg; format: ADME, organism-based; conditions: in vivo
# Outline: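 Plasma exposure for a 3 mg/kg oral dose in mice was predicted from the mouse PK study, not measured directly. It was expressed as ng/mL and converted to µM.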
# Sequence of Cytochrome P450 2D6 (P10635 whole entry): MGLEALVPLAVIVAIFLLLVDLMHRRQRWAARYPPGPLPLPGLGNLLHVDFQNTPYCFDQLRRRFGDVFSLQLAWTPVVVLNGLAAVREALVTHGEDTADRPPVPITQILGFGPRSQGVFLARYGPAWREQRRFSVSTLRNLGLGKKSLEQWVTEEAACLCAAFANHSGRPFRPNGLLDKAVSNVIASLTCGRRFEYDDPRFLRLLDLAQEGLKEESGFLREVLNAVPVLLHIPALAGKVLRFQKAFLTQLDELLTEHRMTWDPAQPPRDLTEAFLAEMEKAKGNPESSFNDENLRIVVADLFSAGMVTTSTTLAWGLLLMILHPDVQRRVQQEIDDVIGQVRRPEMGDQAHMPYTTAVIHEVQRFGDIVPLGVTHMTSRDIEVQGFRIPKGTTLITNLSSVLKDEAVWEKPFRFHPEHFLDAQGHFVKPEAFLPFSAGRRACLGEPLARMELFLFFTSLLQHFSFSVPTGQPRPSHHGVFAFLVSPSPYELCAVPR
smiles,measurement,setting,value
O=C(O)CCc1cc(F)c(OCc2c(C(F)(F)F)ccn2-c2ccc(Cl)cc2)c(F)c1,INH,Cytochrome P450 2D6,> 10 µM
same,INH,Cytochrome P450 1A2,> 10 µM
same,INH,Cytochrome P450 2C19,10 µM
same,half-life,[1],0.85 h
same,half-life,[2],2.58 h
same,half-life,[3],2.2 h
same,fraction unbound,[4],0.0017
same,F,Mus musculus [5],166%
same,clearance,[6],3.2 mL/min/kg
same,Cmax,[7],11600 ng/mL
same,bioavailability,[8],116%
same,clearance,[9],2.45 mL/min/kg
same,half-life,[10],4.37 h
same,bioavailability,[11],145%
same,EC50,[12],0.137 µM
same,EC50,[13],3.34 µM
same,Ratio EC50,Homo sapiens,42
same,EC50,[14],3.52 µM
same,inhibition,[15],62%
same,inhibition,Rattus norvegicus,66%
same,Activity,Cavia porcellus [16],Non-Toxic
same,Activity,Cavia porcellus [17],Non-Toxic
same,Activity,Cavia porcellus [18],Non-Toxic
same,Activity,Mus musculus [19],Dose-dependent effect
same,Activity,Mus musculus [20],203 mg/dL
same,Activity,Mus musculus [21],201 mg/dL
same,Activity,Mus musculus [22],151 mg/dL
same,Activity,Mus musculus [23],-23.7 mg/dL
same,Activity,Mus musculus [24],-16.4 mg/dL
same,Activity,Mus musculus [25],17395 pg/mL
same,Activity,Mus musculus [26],6225 pg/mL
same,concentration,[27],8.64 µM
